Assay outcomes as filed in PubChem BioAssay.
Rows were chosen to be rich in hits. Some 11% of all compounds tested hit in one or more screens of this group.
Diaphorase inh: diaphorase inhibition or chemical oxidation counter-screen; diaphorase resazurin-to-resorufin fluorescence, NADH, 16 min; bacterial (C. kluyveri) enzyme, not human; inhibition, % at 20 µM; hit rate 0.69% among 190,000;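 active = primary screen inhibition at 20 µM above a set limit, cut at about 50% in these data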
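Assay system: diaphorase enzyme from Clostridium kluyveri. Quantity: enzyme working solution with 0.14 U/mL diaphorase. Schedule: reaction incubation of 16 min at room temperature. Technique: resorufin fluorescence, excitation 544 nm, emission 590 nm. Controls: No-NADH positive control and DMSO neutral control.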
WT yeast gro inh: growth inhibition of WT yeast, mitochondrial fusion screen; inhibition, % at 10 µM; AID 1362; mitochondrial fusion phenotypic screen, WT strain; hit rate 2.1% among 190,000; in the data active = inhibition above about 58%; tested in S. cerevisiae
Lmaj promast: inhibitors of Leishmania major promastigote growth; Leishmania major promastigotes, resazurin fluorescence viability; inhibition, % at 10 µM; hit rate 9% among 200,000;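 note: promastigotes grown with compound for 44 hours at 28 °C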
G6PDH counter: L. mesenteroides G6PDH inhibition counter-screen; Purified L. mesenteroides G6PDH, diaphorase/resazurin coupled fluorescence, 45 min; inhibition, % at 5 µM; hit rate 0.12% among 200,000; AID 1020
Diaph act CS: activates diaphorase or chemically reduces, flagging diaphorase assay artifacts; hit rate 0.005% among 190,000; activation factor at 20 µM; AID 1229; Diaphorase/resazurin coupled assay, resorufin fluorescence, 16 min; active compounds read high; 1 = vehicle wells, 0 = NADH-free wells;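 active = diaphorase activity raised at least twofold by the compound at 20 µM; inactive = activation factor below 2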
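Material: purified diaphorase enzyme from Clostridium kluyveri; Also added: 0.114 mM NADH and 0.1 mM resazurin, final amounts; Doses: single compound dose of 20 µM, 1% DMSO final; Times: 16 min enzyme reaction, ambient temperature; Detection: resorufin fluorescence, excitation 544 nm, emission 590 nm; Measure: increased resorufin signal from activators or reducing compounds.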
Hits are given with their value. Cut-off read from the data, not from the text of the source, unless noted: active = inhibition above about 50%; inactive = the rest.

Cc1c(C(=O)OCC(=O)NCC2CCCO2)cccc1[N+](=O)[O-] (centres undefined) was read as Diaphorase inh inactive, WT yeast gro inh inactive, Lmaj promast inactive, G6PDH counter inactive and Diaph act CS inactive.
For CCC(C)(C)NC(=O)C(c1ccccc1F)N(Cc1ccco1)C(=O)c1csnn1 (centres undefined) the results were Diaphorase inh inactive, WT yeast gro inh inactive, Lmaj promast 57, G6PDH counter inactive and Diaph act CS inactive.
CSc1cccc(NC(=S)N(Cc2ccc(C)cc2)Cc2ccccn2)c1 was read as Diaphorase inh inactive, WT yeast gro inh inactive, Lmaj promast 97, G6PDH counter inactive and Diaph act CS inactive.
Screening CC(C)Oc1cccc(-c2cc(C(=O)NC(=S)N(C)c3ccccc3C(=O)O)c3ccccc3n2)c1 returned Diaphorase inh inactive, WT yeast gro inh inactive, Lmaj promast inactive, G6PDH counter inactive and Diaph act CS inactive.
For CCC(C)NC(=O)CCc1nc2ccccc2n1-c1ccccc1 (centres undefined) the results were Diaphorase inh inactive, WT yeast gro inh inactive, Lmaj promast inactive, G6PDH counter inactive and Diaph act CS inactive.
Screening CCCCC[n+]1ccn(-c2nc3ccccc3nc2[N-]S(=O)(=O)c2ccc(C)cc2)c1 returned Diaphorase inh inactive, WT yeast gro inh inactive, Lmaj promast 99.5, G6PDH counter inactive and Diaph act CS inactive.
Nc1cc(N)c(OCC(F)(F)F)cc1OCC(F)(F)F was read as Diaphorase inh 50.5, WT yeast gro inh inactive, Lmaj promast 88.2, G6PDH counter 51.0 and Diaph act CS inactive.
`O=C(C1CCCN(S(=O)(=O)c2cccc3nonc23)C1)N1CCN(c2cccc(Cl)c2)CC1` (centres undefined) gave Diaphorase inh inactive, WT yeast gro inh inactive, Lmaj promast 92.6, G6PDH counter inactive and Diaph act CS inactive.
For C=COCCNC(=O)Nc1ccc(Cl)cc1Cl the results were Diaphorase inh inactive, WT yeast gro inh inactive, Lmaj promast inactive, G6PDH counter inactive and Diaph act CS inactive.
`CCCCC(=O)Nc1cc(-c2nc3ncccc3o2)ccc1C` gave Diaphorase inh inactive, WT yeast gro inh inactive, Lmaj promast 99, G6PDH counter inactive and Diaph act CS inactive.
Cc1nc2c(C(=O)NCCc3ccccc3)c[nH]n2c(=O)c1Cl was read as Diaphorase inh 79, WT yeast gro inh inactive, Lmaj promast inactive, G6PDH counter inactive and Diaph act CS inactive.
Screening O=C(COC(=O)CNS(=O)(=O)c1ccc(F)c(F)c1F)Nc1ccc(OC(F)F)cc1 returned Diaphorase inh inactive, WT yeast gro inh inactive, Lmaj promast 82, G6PDH counter inactive and Diaph act CS inactive.
COc1ccc(NC(=S)N2CCN(C/C=C/c3ccccc3)CC2)cc1 was read as Diaphorase inh inactive, WT yeast gro inh inactive, Lmaj promast 85.6, G6PDH counter inactive and Diaph act CS inactive.
CC(C)C(=O)N1CCN(c2cc(N3CCN(C)CC3)c(F)cc2[N+](=O)[O-])CC1 was read as Diaphorase inh inactive, WT yeast gro inh inactive, Lmaj promast 96, G6PDH counter inactive and Diaph act CS inactive.
For Cc1ccc(-c2cc3c(N=O)c4ccccc4c-3n[nH]2)cc1 the results were Diaphorase inh inactive, WT yeast gro inh 64.0, Lmaj promast inactive, G6PDH counter inactive and Diaph act CS inactive.
Cc1ccc(Sc2ncccc2C(=O)O)cc1C was read as Diaphorase inh inactive, WT yeast gro inh inactive, Lmaj promast 59, G6PDH counter inactive and Diaph act CS inactive.
Screening CSCSC1=C(C#N)C(c2ccc(Cl)cc2)C(C(C)=O)=C(C)N1 (centres undefined) returned Diaphorase inh inactive, WT yeast gro inh inactive, Lmaj promast 65, G6PDH counter inactive and Diaph act CS inactive.
For CN(CC(O)COCc1ccc2c(c1)OCO2)C1CCCCC1 (centres undefined) the results were Diaphorase inh inactive, WT yeast gro inh inactive, Lmaj promast inactive, G6PDH counter inactive and Diaph act CS inactive.
For Cc1cccc(NC(=O)CSc2nnc(C)c(=O)n2N)c1 the results were Diaphorase inh inactive, WT yeast gro inh inactive, Lmaj promast inactive, G6PDH counter inactive and Diaph act CS inactive.
